# Assay results: article PMC4975651 (Molecular cell, 2016)
# B1: FLAG-ZMYND8: ectopically expressed WT FLAG-ZMYND8 (protein, UniProt Q9ULU4 1-1186, looked up)
# MYND-type zinc …: MDISTRSKDPGSAERTAQKRKFPSPPHSSNGHSPQDTSTSPIKKKKKPGLLNSNNKEQSELRHGPFYYMKQPLTTDPVDVVPQDGRNDFYCWVCHREGQVLCCELCPRVYHAKCLRLTSEPEGDWFCPECEKITVAECIETQSKAMTMLTIEQLSYLLKFAIQKMKQPGTDAFQKPVPLEQHPDYAEYIFHPMDLCTLEKNAKKKMYGCTEAFLADAKWILHNCIIYNGGNHKLTQIAKVVIKICEHEMNEIEVCPECYLAACQKRDNWFCEPCSNPHPLVWAKLKGFPFWPAKALRDKDGQVDARFFGQHDRAWVPINNCYLMSKEIPFSVKKTKSIFNSAMQEMEVYVENIRRKFGVFNYSPFRTPYTPNSQYQMLLDPTNPSAGTAKIDKQEKVKLNFDMTASPKILMSKPVLSGGTGRRISLSDMPRSPMSTNSSVHTGSDVEQDAEKKATSSHFSASEESMDFLDKSTASPASTKTGQAGSLSGSPKPFSPQLSAPITTKTDKTSTTGSILNLNLDRSKAEMDLKELSESVQQQSTPVPLISPKRQIRSRFQLNLDKTIESCKAQLGINEISEDVYTAVEHSDSEDSEKSDSSDSEYISDDEQKSKNEPEDTEDKEGCQMDKEPSAVKKKPKPTNPVEIKEELKSTSPASEKADPGAVKDKASPEPEKDFSEKAKPSPHPIKDKLKGKDETDSPTVHLGLDSDSESELVIDLGEDHSGREGRKNKKEPKEPSPKQDVVGKTPPSTTVGSHSPPETPVLTRSSAQTSAAGATATTSTSSTVTVTAPAPAATGSPVKKQRPLLPKETAPAVQRVVWNSSSKFQTSSQKWHMQKMQRQQQQQQQQNQQQQPQSSQGTRYQTRQAVKAVQQKEITQSPSTSTITLVTSTQSSPLVTSSGSMSTLVSSVNADLPIATASADVAADIAKYTSKMMDAIKGTMTEIYNDLSKNTTGSTIAEIRRLRIEIEKLQWLHQQELSEMKHNLELTMAEMRQSLEQERDRLIAEVKKQLELEKQQAVDETKKKQWCANCKKEAIFYCCWNTSYCDYPCQQAHWPEHMKSCTQSATAPQQEADAEVNTETLNKSSQGSSSSTQSAPSETASASKEKETSAEKSKESGSTLDLSGSRETPSSILLGSNQGSDHSRSNKSSWSSSDEKRGSTRSDHNTSTSTKSLLPKESRLDTFWD
# modifications: FLAG tag
# Test system: Slug, CD44, EGFR, and VEGFA genes
# Format: cell-based, human
# Settings: ectopic expression, ZMYND8-depleted DU145 cells, n = 5
# Summary of the method: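 DU145 cells were infected with shZMYND8-97 lentivirus, then transfected with control vector, wild-type FLAG-ZMYND8, PHD point mutants (D108A, F109D) or a Bromo mutant (YN/AA). Construct expression was checked by western blot. DU145 cells treated with shLuciferase and transfected with control vector served as the control. CD44, Slug, VEGFA and EGFR expression was measured across 5 replicates.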
molecule,measurement,value
B1,"expression levels of Slug, CD44, EGFR, and VEGFA genes",significantly downregulated
